In data set [1] the test system is Liver. Kind of data set: Drug level in human liver S9 fraction treated with 10 uM 20(S)-ginsenoside Rh2 for 60 mins by MS2 spectra. The note with it: s9, 1 h. Type of data set: ADME, subcellular. A digest of the protocol: (§1)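 Rh2 at 10 μM final (from methanol stock; 0.1% v/v methanol final) in 100 mM potassium phosphate pH 7.4 with 2 mM NADPH, open-to-air tubes at 37°C. 3 min preincubation, then started with liver microsomes or S9 at 1 mg/ml protein. Incubated 60 min, stopped with equal volume ice-cold acetonitrile. Controls lacked NADPH; duplicates. Metabolites detected by LC/ion-trap MSn.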

Data set [2] deals with Liver microsome. The data set can be described thus: Retention time in human liver microsomes treated with 10 uM 20(S)-ginsenoside Rh2 by MS2 spectra. Type of data set: ADME. A digest of the protocol: (§2)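 Samples: incubation mixed with equal volume methanol, centrifuged at 14,000g for 5 min, dried under nitrogen at 40°C, reconstituted. Separated on Eclipse XDB-C18 (4.6 × 150 mm, 5 μm) at 0.5 ml/min. Gradient: 0.1% formic acid in methanol against 0.1% formic acid in 5 mM ammonium acetate, 70% to 100% organic over 17 min. Ion-trap MSn detection.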
In general terms: Microsomes from liver hold many membrane-bound enzymes, among them those of drug oxidation.

In data set [3] the test system is Liver microsome. The data set can be described thus: Drug level in Sprague-Dawley rat liver microsomes treated with 10 uM 20(S)-ginsenoside Rh2 for 60 mins by MS2 spectra. Type of data set: ADME. As to conditions: 1 h. A digest of the protocol: as §1
Data set [4] deals with Liver microsome. The data set can be described thus: Drug level in beagle dog liver microsomes treated with 10 uM 20(S)-ginsenoside Rh2 for 60 mins by MS2 spectra. Type of data set: ADME, Canis lupus familiaris. As to conditions: 1 h. A digest of the protocol:
as §1

Data set [5] addresses Cytochrome P450 3A4 (Homo sapiens, UniProt P08684). The data set can be described thus: Drug level in human recombinant CYP3A4 treated with 10 uM 20(S)-ginsenoside Rh2 for 60 mins by MS2 spectra. Type of data set: ADME. The note with it: recombinant enzyme, 1 h. A digest of the protocol:
(§3)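 Recombinant human P450 (50 nM) with 10 μM Rh2 under the microsomal conditions: 100 mM potassium phosphate pH 7.4, 2 mM NADPH, 37°C for 60 min. Stopped with equal volume ice-cold acetonitrile. Run in duplicate; products analysed by LC/ion-trap MSn.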

Data set [6] has as its target Cytochrome P450 3A5 (Homo sapiens, UniProt P20815). The data set can be described thus: Drug level in human recombinant CYP3A5 treated with 10 uM 20(S)-ginsenoside Rh2 for 60 mins by MS2 spectra. Type of data set: ADME. As to conditions: recombinant enzyme, 1 h. A digest of the protocol: as §3
In data set [7] the test system is Liver microsome. The data set can be described thus: Drug level in human liver microsomes treated with 10 uM 20(S)-ginsenoside Rh2 for 60 mins by MS2 spectra. Type of data set: ADME. The note with it: 1 h. A digest of the protocol:
as §1

A short description of data set [8]: Drug level in cynomolgus monkey liver microsomes treated with 10 uM 20(S)-ginsenoside Rh2 for 60 mins by MS2 spectra. Type of data set: ADME, Macaca fascicularis. The note with it: 1 h. A digest of the protocol:
as §1

Data set [9] deals with Liver. The data set can be described thus: Retention time in human liver S9 fraction treated with 10 uM 20(S)-ginsenoside Rh2 by MS2 spectra. Type of data set: ADME, subcellular. A digest of the protocol: as §2
Data set [10] deals with Liver. Kind of data set: Drug level in CD-1 mouse liver microsomes treated with 10 uM 20(S)-ginsenoside Rh2 for 60 mins by MS2 spectra. The data set is classed as ADME. The note with it: 1 h. A digest of the protocol:
as §1

Sequence of Cytochrome P450 3A5 (P20815 whole entry): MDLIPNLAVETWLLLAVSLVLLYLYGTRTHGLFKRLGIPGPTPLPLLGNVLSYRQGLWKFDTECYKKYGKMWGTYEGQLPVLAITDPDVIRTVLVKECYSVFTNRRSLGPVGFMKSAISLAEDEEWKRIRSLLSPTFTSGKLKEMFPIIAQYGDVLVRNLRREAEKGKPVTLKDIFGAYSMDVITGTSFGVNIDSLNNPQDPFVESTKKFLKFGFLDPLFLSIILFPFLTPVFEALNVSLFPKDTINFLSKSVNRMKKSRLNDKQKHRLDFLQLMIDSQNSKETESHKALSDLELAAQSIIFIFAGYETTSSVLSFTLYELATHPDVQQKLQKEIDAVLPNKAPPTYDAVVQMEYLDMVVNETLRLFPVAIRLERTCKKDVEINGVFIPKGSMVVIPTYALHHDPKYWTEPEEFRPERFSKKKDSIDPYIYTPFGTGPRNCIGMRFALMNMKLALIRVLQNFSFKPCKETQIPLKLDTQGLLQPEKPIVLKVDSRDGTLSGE
Sequence of Cytochrome P450 3A4 (P08684 whole entry): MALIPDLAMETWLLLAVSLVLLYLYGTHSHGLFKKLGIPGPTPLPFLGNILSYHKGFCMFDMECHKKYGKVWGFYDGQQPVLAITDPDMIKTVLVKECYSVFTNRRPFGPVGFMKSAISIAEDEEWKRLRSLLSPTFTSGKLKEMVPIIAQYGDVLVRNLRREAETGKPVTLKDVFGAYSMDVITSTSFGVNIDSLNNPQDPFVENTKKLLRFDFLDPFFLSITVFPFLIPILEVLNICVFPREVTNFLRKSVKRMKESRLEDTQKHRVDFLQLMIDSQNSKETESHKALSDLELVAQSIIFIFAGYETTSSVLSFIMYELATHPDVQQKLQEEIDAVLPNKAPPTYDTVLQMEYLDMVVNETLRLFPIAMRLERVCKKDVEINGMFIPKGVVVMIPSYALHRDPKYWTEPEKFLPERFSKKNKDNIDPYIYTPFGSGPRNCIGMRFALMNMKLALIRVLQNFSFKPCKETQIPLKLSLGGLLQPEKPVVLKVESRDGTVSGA

`C/C(=C/CC[C@](C)(O)[C@H]1CC[C@]2(C)[C@@H]1[C@H](O)C[C@@H]1[C@@]3(C)CC[C@H](O[C@@H]4O[C@H](CO)[C@@H](O)[C@H](O)[C@H]4O)C(C)(C)[C@@H]3CC[C@]12C)C(=O)O`: the Drug metabolism result in [1] is “metabolite_detected”; in [3] it was “metabolite_detected”; in [4], “metabolite_not_detected”; in data set [5], “metabolite_detected”; in data set [6], “metabolite_not_detected”; in data set [7], “metabolite_detected”. The Drug metabolism entry in data set [8] and in data set [10] was “metabolite_detected” in each case. In addition, the Retention_time in [2] and in data set [9] was 13.2 min throughout.
On to `CC(C)(O)[C@@H]1CC[C@@](C)([C@H]2CC[C@]3(C)[C@@H]2[C@H](O)C[C@@H]2[C@@]4(C)CC[C@H](O[C@@H]5O[C@H](CO)[C@@H](O)[C@H](O)[C@H]5O)C(C)(C)[C@@H]4CC[C@]23C)O1`, for which the Drug metabolism result in data set [1], in data set [3], in data set [4], in [5], in data set [6] and in data set [7] was “metabolite_detected” in each case. Further, the Drug metabolism entry in data set [8] and in data set [10] was “metabolite_detected” throughout. Moreover, the Retention_time in data set [2] and in data set [9] was 18.9 min each time.
As to `CC(C)(O)[C@H]1CC[C@@](C)([C@H]2CC[C@]3(C)[C@@H]2[C@H](O)C[C@@H]2[C@@]4(C)CC[C@H](O[C@@H]5O[C@H](CO)[C@@H](O)[C@H](O)[C@H]5O)C(C)(C)[C@@H]4CC[C@]23C)O1`, the Drug metabolism result in data set [1] is recorded as “metabolite_detected”; in [3], “metabolite_detected”; in data set [4] it was “metabolite_detected”; in data set [5] it was “metabolite_detected”; in data set [6], “metabolite_not_detected”; in [7] it was “metabolite_detected”. Moreover, the Drug metabolism entry in data set [8] and in [10] was “metabolite_detected” in each case. Further, the Retention_time in data set [2] and in data set [9] was 20.2 min each time.
As for `CC1(C)O[C@H]1CC[C@](C)(O)[C@H]1CC[C@]2(C)[C@@H]1[C@H](O)C[C@@H]1[C@@]3(C)CC[C@H](O[C@@H]4O[C@H](CO)[C@@H](O)[C@H](O)[C@H]4O)C(C)(C)[C@@H]3CC[C@]12C`, the Drug metabolism entry in data set [1] is recorded as “metabolite_detected”; in [3], “metabolite_detected”; in data set [4], “metabolite_detected”; in data set [5], “metabolite_detected”; in data set [6], “metabolite_not_detected”; in data set [7], “metabolite_detected”. Moreover, the Drug metabolism result in data set [8] and in [10] was “metabolite_detected” each time. The Retention_time in data set [2] and in data set [9] was 20 min each time.
With `CC(O)(CO)[C@@H]1CC[C@@](C)([C@H]2CC[C@]3(C)[C@@H]2[C@H](O)C[C@@H]2[C@@]4(C)CC[C@H](O[C@@H]5O[C@H](CO)[C@@H](O)[C@H](O)[C@H]5O)C(C)(C)[C@@H]4CC[C@]23C)O1` (stereo not given in full), the Drug metabolism result in data set [1] is “metabolite_detected”; in data set [3] it was “metabolite_detected”; in data set [4], “metabolite_not_detected”; in data set [5] it was “metabolite_detected”; in data set [6], “metabolite_not_detected”; in [7], “metabolite_detected”. Also, the Drug metabolism entry in data set [8] and in data set [10] was “metabolite_detected” each time. The Retention_time in data set [2] and in data set [9] was 16.2 min throughout.
As to `C/C(=C/CC[C@](C)(O)[C@H]1CC[C@]2(C)[C@@H]1[C@H](O)C[C@@H]1[C@@]3(C)CC[C@H](O[C@@H]4O[C@H](CO)[C@@H](O)[C@H](O)[C@H]4O)C(C)(C)[C@@H]3CC[C@]12C)CO`, the Drug metabolism entry in [1], in data set [3], in data set [4], in data set [5], in [6] and in data set [7] was “metabolite_detected” in each case. Also, the Drug metabolism entry in data set [8] and in [10] was “metabolite_detected” each time. Moreover, the Retention_time in data set [2] and in [9] was 18.3 min in each case.
For the molecule `C/C(=C\CC[C@](C)(O)[C@H]1CC[C@]2(C)[C@@H]1[C@H](O)C[C@@H]1[C@@]3(C)CC[C@H](O[C@@H]4O[C@H](CO)[C@@H](O)[C@H](O)[C@H]4O)C(C)(C)[C@@H]3CC[C@]12C)C(=O)O`, the Drug metabolism result in data set [1] is listed as “metabolite_detected”; in data set [3] it was “metabolite_detected”; in data set [4], “metabolite_not_detected”; in data set [5], “metabolite_detected”; in data set [6] it was “metabolite_not_detected”; in data set [7], “metabolite_detected”. The results for the Drug metabolism result in [8] and in data set [10] were “metabolite_detected” and “metabolite_not_detected”, respectively. In addition, the Retention_time in data set [2] and in data set [9] was 14 min each time.
For `CC1(C)[C@@H](O[C@@H]2O[C@H](CO)[C@@H](O)[C@H](O)[C@H]2O)CC[C@]2(C)[C@H]3C[C@@H](O)[C@@H]4[C@@H]([C@@](C)(O)CCC=C(CO)CO)CC[C@@]4(C)[C@]3(C)CC[C@@H]12`, the Drug metabolism entry is reported as “metabolite_detected” in data set [1]; “metabolite_detected” in data set [3]; “metabolite_detected” in data set [4]; “metabolite_detected” in data set [5]; “metabolite_not_detected” in data set [6]; “metabolite_detected” in data set [7]. Besides, the Drug metabolism entry in data set [8] and in [10] was “metabolite_detected” each time. The Retention_time in data set [2] and in [9] was 12.2 min throughout.
`CC(O)(CO)[C@H]1CC[C@@](C)([C@H]2CC[C@]3(C)[C@@H]2[C@H](O)C[C@@H]2[C@@]4(C)CC[C@H](O[C@@H]5O[C@H](CO)[C@@H](O)[C@H](O)[C@H]5O)C(C)(C)[C@@H]4CC[C@]23C)O1` (stereo not given in full): the Drug metabolism result is “metabolite_detected” in data set [1]; “metabolite_detected” in data set [3]; “metabolite_not_detected” in data set [4]; “metabolite_detected” in data set [5]; “metabolite_not_detected” in [6]; “metabolite_detected” in data set [7]. Besides, the Drug metabolism entry in data set [8] and in data set [10] was “metabolite_detected” throughout. In addition, the Retention_time in data set [2] and in data set [9] was 16.7 min in each case.
Turning to `CC1(C)[C@@H](O[C@@H]2O[C@H](CO)[C@@H](O)[C@H](O)[C@H]2O)CC[C@]2(C)[C@H]3C[C@@H](O)[C@@H]4[C@@H]([C@@](C)(O)CC[C@@H]5O[C@@]5(C)CO)CC[C@@]4(C)[C@]3(C)CC[C@@H]12`, the Drug metabolism result was “metabolite_detected” in data set [1]; “metabolite_detected” in data set [3]; “metabolite_not_detected” in data set [4]; “metabolite_detected” in data set [5]; “metabolite_not_detected” in [6]; “metabolite_detected” in [7]. Besides, the Drug metabolism entry in [8] and in data set [10] was “metabolite_detected” in each case. In addition, the Retention_time in data set [2] and in [9] was 15.6 min throughout.

For the origin of these results see ChEMBL document CHEMBL3525925, “In vitro studies on the oxidative metabolism of 20(s)-ginsenoside Rh2 in human, monkey, dog, rat, and mouse liver microsomes, and human liver s9” (Drug Metab Dispos, 2012).
